ChEMBL document CHEMBL5375970, “Discovery of Potent and Selective WDR5 Proteolysis Targeting Chimeras as Potential Therapeutics for Pancreatic Cancer” (J Med Chem, 2023)
Active and inactive are the calls of the source.

Tests used:
[1] = biological target: WD repeat-containing protein 5 (Homo sapiens, UniProt P61964); assay: Binding affinity to full-length N-terminal His-tagged WDR5 (unknown origin) expressed in Escherichia coli BL21 (DE3) cells assessed as dissociation constant by isothermal titration calorimetry
How it was run: (§1)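 Inverse ITC was run with His-tagged VCB (pVHL54–213 co-expressed with EloB1–104 and EloC1–112) and E. coli BL21(DE3)-expressed WDR5, both purified by HisTrap and Superdex 200 gel filtration. Titrations were VCB into ligand, VCB into the ligand–WDR5 complex, and WDR5 into ligand. Three independent replicates were done, reported as mean ± SD, and the first injection was excluded from fitting.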

[2] = biological target: T1, von Hippel-Lindau disease tumor suppressor/WD repeat-containing protein 5 (Homo sapiens, UniProt P61964+P40337); assay: PROTAC activity at VHL/WDR5 in human HPAF-II cells assessed as degradation of WDR5 protein incubated for 18 hrs by Western blotting analysis; format: cell-based
How it was run: (§2)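 Five PDAC lines (MIA PaCa-2 in DMEM; BxPC-3, HPAF-II, Panc10.05 and PANC-1 in RPMI 1640; all with 10% FBS) given DMSO or compound over a concentration range up to 50 μM for 18 h. Lysates immunoblotted for WDR5 against tubulin. For MIA PaCa-2, DC50 and Dmax were fitted from 4 independent experiments.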

[3] = biological target: T1, von Hippel-Lindau disease tumor suppressor/WD repeat-containing protein 5; assay: PROTAC activity at VHL/WDR5 in human MIA PaCa-2 cells assessed as degradation of WDR5 protein at 0.1 uM incubated for 2 hrs by Western blotting analysis; format: cell-based
How it was run: (§3)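 Time course: MIA PaCa-2 cells given DMSO or 0.1 μM compound and harvested at the indicated times. Lysates immunoblotted for WDR5, with tubulin as loading control. Representative of at least two independent experiments.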

[4] = biological target: T1, von Hippel-Lindau disease tumor suppressor/WD repeat-containing protein 5; assay: PROTAC activity at VHL/WDR5 in human MIA PaCa-2 cells assessed as decrease in WDR5 protein by measuring degradation concentration incubated for 18 hrs by Western blotting analysis; format: cell-based
How it was run: (§4)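 MIA PaCa-2 cells were grown in DMEM with 10% FBS and treated with a concentration series for 18 h. Total lysates were Western blotted for WDR5 against a tubulin loading control using fluorescent secondary antibodies. DC50 and Dmax were fitted from 4 independent experiments.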

MIA PaCa-2 = assay: Growth inhibition of human MIA PaCa-2 cells incubated for 6 days by MTS assay; format: functional; conditions: MIA PaCa-2, 144 h, time 6 day
How it was run: (§5)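 MTS read-out. PDAC cells seeded at 500 or 1000 per well and exposed to a compound concentration series for 6 days, with medium plus fresh compound replaced every 2 days. MTS incubated 0.5–2 h, absorbance read at 490 nm. Growth normalized to DMSO. Three independent experiments, mean ± SEM; GI50 by nonlinear regression.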

Panc1005 = assay: Growth inhibition of human Panc1005 cells incubated for 6 days by MTS assay; format: functional; conditions: Panc1005, 144 h, time 6 day; how it was run: as §5
[5] = biological target: T1, von Hippel-Lindau disease tumor suppressor/WD repeat-containing protein 5; assay: PROTAC activity at VHL/WDR5 in human MIA PaCa-2 cells assessed as hook effect upto 50 uM incubated for 18 hrs by Western blotting analysis; format: cell-based; how it was run: as §2
[6] = biological target: T1, von Hippel-Lindau disease tumor suppressor/WD repeat-containing protein 5; assay: PROTAC activity at VHL/WDR5 in human MIA PaCa-2 cells assessed as maximal degradation of WDR5 protein incubated for 18 hrs by Western blotting analysis relative to control; format: cell-based; how it was run: as §4
[7] = biological target: T1, von Hippel-Lindau disease tumor suppressor/WD repeat-containing protein 5; assay: PROTAC activity at VHL/WDR5 in human HPAF-II cells assessed as hook effect upto 50 uM incubated for 18 hrs by Western blotting analysis; format: cell-based; how it was run: as §2
[8] = biological target: T1, von Hippel-Lindau disease tumor suppressor/WD repeat-containing protein 5; assay: PROTAC activity at VHL/WDR5 in human MIA PaCa-2 cells assessed as degradation of WDR5 protein at 1.5 uM incubated for 2 hrs by Western blotting analysis; format: cell-based
How it was run: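 MIA PaCa-2 cells given DMSO or 1.5 μM compound for 2 h. Lysates prepared for proteomics were checked by WDR5 immunoblot.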

[9] = biological target: T1, von Hippel-Lindau disease tumor suppressor/WD repeat-containing protein 5; assay: PROTAC activity at VHL/WDR5 in human MIA PaCa-2 cells assessed as maximal degradation of WDR5 protein at 0.1 uM incubated for 24 hrs by Western blotting analysis; format: cell-based; how it was run: as §3
[10] = biological target: T1, von Hippel-Lindau disease tumor suppressor/WD repeat-containing protein 5; assay: PROTAC activity at VHL/WDR5 in human Panc1005 cells assessed as degradation of WDR5 protein incubated for 18 hrs by Western blotting analysis; format: cell-based; how it was run: as §2
[11] = Drug distribution in Swiss albino mouse plasma at 75 mg/kg,ip administration measured for 4 hrs by LC-MS/MS analysis; format: ADME, organism-based
How it was run: (§6)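 Six male Swiss albino mice were each given one intraperitoneal dose of a solution formulation at 75 mg/kg. […] Plasma was quantified by LC–MS/MS (LLOQ 5.03 ng/mL), values are means of three mice per time point, and PK was derived by nonlinear regression.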

[12] = Drug distribution in Swiss albino mouse plasma at 75 mg/kg,ip administration measured for 12 hrs by LC-MS/MS analysis; format: ADME, organism-based; how it was run: as §6
[13] = biological target: T1, von Hippel-Lindau disease tumor suppressor/WD repeat-containing protein 5; assay: PROTAC activity at VHL/WDR5 in human MIA PaCa-2 cells assessed as degradation of WDR5 protein at 0.5 uM incubated for 4 hrs in presence of carfilzomib by Western blotting analysis; format: cell-based
How it was run: (§7)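 Rescue: MIA PaCa-2 cells pretreated for 2 h with 0.4 μM carfilzomib or with OICR-9429 at several concentrations, then given DMSO or 0.5 μM compound for a further 4 h. WDR5 immunoblotted against tubulin. Representative of at least two experiments.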

[14] = biological target: T1, von Hippel-Lindau disease tumor suppressor/WD repeat-containing protein 5; assay: PROTAC activity at VHL/WDR5 in human Panc1005 cells assessed as hook effect upto 50 uM incubated for 18 hrs by Western blotting analysis; format: cell-based; how it was run: as §2
[15] = biological target: T1, von Hippel-Lindau disease tumor suppressor/WD repeat-containing protein 5; assay: PROTAC activity at VHL/WDR5 in human MIA PaCa-2 cells assessed as degradation of WDR5 protein at 0.1 uM by Western blotting analysis; format: cell-based; conditions: TDE = time-dependent effect; how it was run: as §3
[16] = biological target: T1, von Hippel-Lindau disease tumor suppressor/WD repeat-containing protein 5; assay: PROTAC activity at VHL/WDR5 in human MIA PaCa-2 cells assessed as degradation of WDR5 protein incubated for 18 hrs by Western blotting analysis; format: cell-based; how it was run: as §2
[17] = biological target: T1, von Hippel-Lindau disease tumor suppressor/WD repeat-containing protein 5; assay: PROTAC activity at VHL/WDR5 in human PANC-1 cells assessed as hook effect upto 50 uM incubated for 18 hrs by Western blotting analysis; format: cell-based; how it was run: as §2
[18] = Toxicity in Swiss albino mouse assessed as clinical signs of toxicity at 75 mg/kg,ip observed after 0.5 to 12 hrs; format: organism-based; conditions: in vivo, time 0.5-12 hrs
How it was run: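 Six male Swiss albino mice were given one intraperitoneal dose of a solution formulation at 75 mg/kg and observed for clinical signs during the 12 h PK sampling period (0.5–12 h).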

HPAF-II = assay: Growth inhibition of human HPAF-II cells incubated for 6 days by MTS assay; format: functional; conditions: 144 h, time 6 day; how it was run: as §5
[19] = biological target: T1, von Hippel-Lindau disease tumor suppressor/WD repeat-containing protein 5; assay: PROTAC activity at VHL/WDR5 in human PANC-1 cells assessed as degradation of WDR5 protein incubated for 18 hrs by Western blotting analysis; format: cell-based; how it was run: as §2
BXPC-3 = assay: Growth inhibition of human BXPC-3 cells incubated for 6 days by MTS assay; format: functional; conditions: BXPC-3, 144 h, time 6 day; how it was run: as §5
[20] = biological target: T1, von Hippel-Lindau disease tumor suppressor/WD repeat-containing protein 5; assay: PROTAC activity at VHL/WDR5 in human BXPC-3 cells assessed as hook effect upto 50 uM incubated for 18 hrs by Western blotting analysis; format: cell-based; how it was run: as §2
[21] = Binding affinity to His-tagged VCB/full-length N-terminal His-tagged WDR5 (unknown origin) expressed in Escherichia coli BL21 (DE3) cells assessed as dissociation constant by isothermal titration calorimetry; design: species or system Homo sapiens; how it was run: as §1
[22] = biological target: T1, von Hippel-Lindau disease tumor suppressor/WD repeat-containing protein 5; assay: PROTAC activity at VHL/WDR5 in human BXPC-3 cells assessed as degradation of WDR5 protein incubated for 18 hrs by Western blotting analysis; format: cell-based; how it was run: as §2
[23] = AUC (0 to last) in Swiss albino mouse at 75 mg/kg,ip administration measured for 0.5 to 12 hrs by LC-MS/MS analysis; format: ADME, organism-based; design: time upper 12 hrs, dose 75 mg/kg, time lower 0.5 hrs, route ip; conditions: in vivo; how it was run: as §6
PANC-1 = assay: Growth inhibition of human PANC-1 cells incubated for 6 days by MTS assay; format: functional; conditions: PANC-1, 144 h, time 6 day; how it was run: as §5
[24] = Cmax in Swiss albino mouse at 75 mg/kg,ip administration measured for 0.5 hrs by LC-MS/MS analysis; format: ADME, organism-based; design: time 0.5 hrs, dose 75 mg/kg, route ip; conditions: in vivo; how it was run: as §6
[25] = biological target: T1, von Hippel-Lindau disease tumor suppressor/WD repeat-containing protein 5; assay: PROTAC activity at VHL/WDR5 in human MIA PaCa-2 cells assessed as degradation of WDR5 protein at 0.5 uM incubated for 4 hrs in presence of OICR-9429 by Western blotting analysis; format: cell-based; how it was run: as §7
[26] = biological target: T1, von Hippel-Lindau disease tumor suppressor/WD repeat-containing protein 5; assay: PROTAC activity at VHL/WDR5 in human MIA PaCa-2 cells assessed as degradation of WDR5 protein at 1.5 uM incubated for 2 hrs by TMT-labeled mass spectrometry based quantitative proteomics assay; format: cell-based
How it was run: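 TMT proteomics: MIA PaCa-2 cells given DMSO or 1.5 μM compound (2 h in the figure legend, 2.5 h in the methods). Cells lysed in 8 M urea pH 8.0, reduced with DTT, alkylated with iodoacetamide, then digested with LysC/trypsin overnight at 37 °C. Peptides TMT10plex-labelled and analyzed by MS. Cutoffs P < 0.01 and log2 fold change > 0.5, three biological replicates.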

Compound: Cc1ncsc1-c1ccc(CNC(=O)[C@@H]2C[C@@H](O)CN2C(=O)[C@@H](NC(=O)CNC(=O)c2ccc(F)c(-c3ccc(N4C[C@@H](C)N(C)[C@@H](C)C4)c(NC(=O)c4c[nH]c(=O)cc4C(F)(F)F)c3)c2)C(C)(C)C)cc1
- Kd [1]: 0.122 µM
- Activity [2]: Dose-Dependent Effect
- Activity [3]: Active
- DC50 [4]: 0.092 µM
- GI50 (MIA PaCa-2): 5.7 µM
- GI50 (Panc1005): 14.3 µM
- Activity [5]: inactive
- Emax [6]: 73%
- Activity [7]: inactive
- Activity [8]: Active
- Activity [9]: Active
- Activity [10]: Dose-Dependent Effect
- concentration at 4 h [11]: 1000 nM
- concentration at 12 h [12]: > 100 nM
- Activity [13]: inactive
- Activity [14]: inactive
- Activity [15]: Tde
- Activity [16]: Dose-Dependent Effect
- Activity [17]: inactive
- Activity [18]: Non-Toxic
- GI50 (HPAF-II): 9.2 µM
- Activity [19]: Dose-Dependent Effect
- GI50 (BXPC-3): 4 µM
- Activity [20]: inactive
- Kd [21]: 0.232 µM
- Activity [22]: Dose-Dependent Effect
- AUC(0-t) [23]: 7300 ng·h/mL
- GI50 (PANC-1): 32.7 µM
- Cmax [24]: 5000 nM
- Activity [25]: Active
- Activity [26]: Active
